What is called Hill coefficient is a measure of the steepness of the concentration-response curve. In general, Ki refers to the dissociation constant of the complex between target and ligand, obtained from inhibition or displacement. A higher Ki goes with lower affinity.

Series [1] concerns Rattus norvegicus. Nature of the series: Percent of animals selecting drug liver was determined at a dose of 32.56 intraperitoneally. (No. of animals disrupted:1). Format: functional. The method in brief: (§1)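 Male Sprague-Dawley rats (~200 g) were kept at ~80% free-feeding weight and trained on FR-50 to discriminate LSD tartrate (0.08 mg/kg ip) from saline. Test drug was given ip in saline 30 min before a session lasting until 50 responses or 5 min, unreinforced. Rats failing to make 50 responses were scored disrupted. At least eight rats were tested per dose.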

The test system of series [2] is Rattus norvegicus. As to the kind of experiment: Percent of animals selecting drug liver was determined at a dose of 40.70 intraperitoneally. (No. of animals disrupted:4). Format: functional. The method in brief: as §1
Series [3] deals with Rattus norvegicus. Nature of the series: Percent of animals selecting drug liver was determined at a dose of 4.07 intraperitoneally. ( No. of animals disrupted:0). In kind it is functional. In outline: as §1
The nature of series [4]: Hill coefficient as determined. In outline:
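Rat prefrontal cortex homogenate incubated in triplicate with 0.25 nM [125I]-(R)-DOI (2000 Ci/mmol) and varying displacer concentrations, 37 °C for 15 min. The radioligand K_D was 1.34 nM. Binding curves were fitted by computer analysis. Protein was measured by Bradford.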

Series [5] has as its system Rattus norvegicus. As to the kind of experiment: Percent of animals selecting drug liver was determined at a dose of 8.14 intraperitoneally. (No. of animals disrupted:1). Format: functional. In outline:
as §1

For series [6], the system named is Rattus norvegicus. As to the kind of experiment: Percent of animals selecting drug liver was determined at a dose of 16.28 intraperitoneally. (No. of animals disrupted:1). In kind it is functional. In outline:
as §1

Series [7] deals with Rattus norvegicus. As to the kind of experiment: Percent of animals selecting drug liver was determined at a dose of 2.03 intraperitoneally. (No. of animals disrupted:0). In kind it is functional. In outline:
as §1

For series [8], the system named is Rattus norvegicus. Nature of the series: Percent of animals selecting drug liver was determined at a dose of 10.19 intraperitoneally. (No. of animals disrupted:0). In kind it is functional. The method in brief: as §1
For series [9], the target named is Serotonin 2 (5-HT2) receptor (Rattus norvegicus, UniProt P30994+P08909+P14842). Nature of the series: Compound was evaluated for its ability to displace 0.25 nM [125I](R)-DOI from binding sites in rat frontal cortex. Format: tissue-based.
In series [10] the test system is Rattus norvegicus. As to the kind of experiment: Percent of animals selecting drug liver was determined at a dose of 8.16 intraperitoneally. (No. of animals disrupted:0). In kind it is functional. The method in brief: as §1
Series [11] concerns Rattus norvegicus. Nature of the series: Percent of animals selecting drug liver was determined at a dose of 12.16 intraperitoneally. (No. of animals disrupted:1). Format: functional. The method in brief:
as §1

Series [12] has as its system Rattus norvegicus. As to the kind of experiment: Percent of animals selecting drug liver was determined at a dose of 0.51 intraperitoneally. (No. of animals disrupted:0). Format: functional. In outline:
as §1

Series [13] relates to Rattus norvegicus. As to the kind of experiment: Percent of animals selecting drug liver was determined at a dose of 0.25 intraperitoneally. (No. of animals disrupted:0). Format: functional. The method in brief: as §1
The subject of series [14] is Rattus norvegicus. As to the kind of experiment: Percent of animals selecting drug liver was determined at a dose of 2.03 intraperitoneally. (No. of animals disrupted:2). Format: functional. The method in brief: as §1
Series [15] has as its system Rattus norvegicus. As to the kind of experiment: Percent of animals selecting drug liver was determined at a dose of 1.01 intraperitoneally. (No. of animals disrupted:0). Format: functional. In outline: as §1
The test system of series [16] is Rattus norvegicus. Nature of the series: Percent of animals selecting drug liver was determined at a dose of 1.02 intraperitoneally. (No. of animals disrupted:0). In kind it is functional. The method in brief: as §1
The subject of series [17] is Rattus norvegicus. As to the kind of experiment: Percent of animals selecting drug liver was determined at a dose of 2.03 intraperitoneally. (No. of animals disrupted:1). In kind it is functional. The method in brief: as §1

As to `COc1ccc(OC)c(CC(C)N)c1` (stereo not given), the SDL is reported as 63% in the series with Rattus norvegicus [1]; 63% in the series on Rattus norvegicus [2]; 38% in the series with Rattus norvegicus [3]; 38% in the series on Rattus norvegicus [5]; 50% with Rattus norvegicus [6]. Further, in series [4], the Hill coefficient was 0.92.

In the case of `COc1ccc2c(c1CC(C)N)CCO2` (stereo not given), the SDL was 25% in the series with Rattus norvegicus [7], 63% in the series on Rattus norvegicus [8], 50% in the series on Rattus norvegicus [10] and 88% in the series with Rattus norvegicus [11]. In series [4], this compound registered a Hill coefficient of 0.93. This compound displayed a Ki in series [9] of 146 nM.

As to `COc1cc(Br)c2c(c1CC(C)N)CCO2` (stereo not given), the SDL with Rattus norvegicus [12] came to 38%; in the series with Rattus norvegicus [13] it was 25%; with Rattus norvegicus [14] it was 88%; in the series on Rattus norvegicus [15], 75%. Also, the Hill coefficient in series [4] was 1.06. The compound also registered a Ki in [9] of 3.1 nM.

In series [4], `COc1cc2c(cc1CC(C)N)OCC2` (stereo not given) registered a Hill coefficient of 0.91. In series [9], the Ki is recorded as 388 nM.

In series [4], `COc1cc(CC(C)N)c(OC)cc1Br` (stereo not given) [BROLAMFETAMINE] had a Hill coefficient of 1.09.

`COc1cc(CC(C)N)c(OC)cc1C` (stereo not given) [DOM]: the SDL was found to be 13% in the series on Rattus norvegicus [12], 75% in the series on Rattus norvegicus [16] and 88% with Rattus norvegicus [17]. The compound further showed a Hill coefficient in series [4] of 0.89.
